Active and inactive are the calls of the source.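 Rule for the calls: active = IC50 at or below 1000 nM; inactive = IC50 above 1000 nM.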
Target: Protein-arginine deiminase type-4 (Homo sapiens) (UniProt Q9UM07)
Assay: human PAD4 inhibitor potency, late-stage follow-up, biochemical, colorimetric substrate assay, assay provider data, 0-50 µM (AID 588416)
Conditions: recombinant PAD4, BAEE substrate, citrulline colorimetric absorbance
Procedure, shortened: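 System – recombinant PAD4 · Input – 0.2 µM PAD4 · Incubation – 15 min + 15 min at 37 °C · Replication – duplicates · Doses – 7-point series, top 50 µM · Reagent – 10 mM BAEE substrate · Measure – IC50 from curve fit, citrulline quantified via citrulline standard curve · Measured by – colorimetric citrulline absorbance at 540 nm, diacetyl monoxime–thiosemicarbazide development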

Protein-arginine deiminase type-4 (Homo sapiens), sequence (Q9UM07 whole entry, looked up): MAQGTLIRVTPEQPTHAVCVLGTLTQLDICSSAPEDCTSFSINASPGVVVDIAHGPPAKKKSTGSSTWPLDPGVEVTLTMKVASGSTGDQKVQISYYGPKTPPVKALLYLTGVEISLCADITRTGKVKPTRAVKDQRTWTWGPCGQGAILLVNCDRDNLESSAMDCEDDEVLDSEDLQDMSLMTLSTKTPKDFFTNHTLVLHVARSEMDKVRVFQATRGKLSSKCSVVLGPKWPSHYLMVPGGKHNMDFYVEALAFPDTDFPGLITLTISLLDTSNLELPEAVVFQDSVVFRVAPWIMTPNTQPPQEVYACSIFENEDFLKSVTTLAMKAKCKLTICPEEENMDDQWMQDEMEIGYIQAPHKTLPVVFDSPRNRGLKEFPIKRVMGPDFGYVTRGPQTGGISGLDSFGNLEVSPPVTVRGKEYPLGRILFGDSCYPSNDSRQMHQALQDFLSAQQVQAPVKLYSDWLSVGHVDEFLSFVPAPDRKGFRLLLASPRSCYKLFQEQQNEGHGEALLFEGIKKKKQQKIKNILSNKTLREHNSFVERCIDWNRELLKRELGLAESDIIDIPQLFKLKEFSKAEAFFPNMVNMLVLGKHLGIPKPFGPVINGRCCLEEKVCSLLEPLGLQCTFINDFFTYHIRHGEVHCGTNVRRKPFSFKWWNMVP

IC50: inactive
SMILES: O=C1C=C(Br)C(=O)c2ncccc21
